Assay results from ChEMBL document CHEMBL1149430, “Optimization of diarylamines as non-nucleoside inhibitors of HIV-1 reverse transcriptase” (Bioorg Med Chem Lett, 2006).

How the values were obtained:
MT2 = experiment: Cytotoxicity against human MT2 cells by MTT assay; format: functional
[1] = tested on: Human immunodeficiency virus 1; experiment: Antiviral activity against HIV1 3B in MT2 cells by MTT assay; format: functional, organism-based
Procedure, shortened: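 HIV-1 IIIB infection of MT-2 human T cells, with MTT colorimetric read-out of cell protection.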

[2] = Human immunodeficiency virus 1, 3B, MT2, read-out: EC50

SMILES	CC50 (MT2) [µM]	EC50 [1, 2] [µM]	EC50 ([1]; mt2)
Clc1ccc(Nc2nccs2)cc1OCC1=CCCC1	15	5	
COCc1ccnc(Nc2ccc(Cl)c(OCC=C(C)C)c2)n1	> 25		Not Active
N#Cc1ccc(Nc2nccs2)cc1OCc1ccsc1	1.1		Not Active
N#Cc1ccc(Nc2nccs2)cc1OCc1nccs1	20	4.5	
COc1cc(OC)nc(Nc2ccc(Cl)c(OCC=C(C)C)c2)n1	28		
N#Cc1ccc(Nc2nccs2)cc1OCc1ccoc1	4		Not Active
CC(C)=CCOc1cc(Nc2ncccn2)ccc1Cl	2.5		
CC(C)=CCOc1cc(Nc2nccs2)ccc1C(=O)O	17		Not Active
Clc1ccc(Nc2nccs2)cc1OCc1ccccc1	17	6	
CC(C)=CCOc1cc(Nc2nccc(CO)n2)ccc1Cl	0.22		Not Active
CC(C)=CCOc1cc(Nc2nccs2)ccc1C#N	0.75		
N#Cc1ccc(Nc2nccs2)cc1OCC1=CCCC1	1.7		Not Active
Clc1ccc(Nc2nccs2)cc1OCc1nccs1	20		Not Active
N#Cc1ccc(Nc2nccs2)cc1OCc1ccco1	18	1.2	
Clc1ccc(Nc2nccs2)cc1OCc1ccoc1	26	7	
CC1=C(COc2cc(Nc3nccs3)ccc2Cl)CCC1	11		Not Active
CSc1ccnc(Nc2ccc(Cl)c(OCC=C(C)C)c2)n1	2.8		
COc1ccnc(Nc2ccc(C)c(OCC=C(C)C)c2)n1	41	0.32	
CC/C(C)=C\COc1cc(Nc2nccs2)ccc1Cl	18	1	
COc1ccc(Nc2nc(CO)cs2)cc1OCC=C(C)C	80	9	
COc1cc(N)nc(Nc2ccc(Cl)c(OCC=C(C)C)c2)n1	19		
Clc1ccc(Nc2nccs2)cc1OCc1ccsc1	38	5.5	
Clc1ccc(Nc2nccs2)cc1OCc1cccs1	38	10	
CC(C)=CCOc1cc(Nc2ncc(Br)c(N)n2)ccc1Cl	12	0.7	
N#Cc1ccc(Nc2nccs2)cc1OCc1cccs1	4.1		Not Active
Clc1ccc(Nc2nccs2)cc1OCC1CCCCC1	15		Not Active
CC(C)=CCOc1cc(Nc2nc(C)cc(N)n2)ccc1Cl	< 0.004		Not Active
CC(C)=CCOc1cc(Nc2nc(N)cc(Cl)n2)ccc1Cl	0.014		Not Active
Clc1ccc(Nc2nccs2)cc1OCc1ccco1	18	4	
